High-throughput results as filed in PubChem BioAssay.
HTRA1 inhibitor: blocks human HTRA1 serine peptidase. hit rate 0.5% among 340,000. AID 504803. inhibition, % at 5.96 µM. recombinant HTRA1, FP-rhodamine activity-based probe, fluorescence polarization. Q92743; in the data active means inhibition above about 36%;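 further: 0% = enzyme with DMSO and 100% = wells lacking enzyme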
Target sequence (Q92743 whole entry, looked up): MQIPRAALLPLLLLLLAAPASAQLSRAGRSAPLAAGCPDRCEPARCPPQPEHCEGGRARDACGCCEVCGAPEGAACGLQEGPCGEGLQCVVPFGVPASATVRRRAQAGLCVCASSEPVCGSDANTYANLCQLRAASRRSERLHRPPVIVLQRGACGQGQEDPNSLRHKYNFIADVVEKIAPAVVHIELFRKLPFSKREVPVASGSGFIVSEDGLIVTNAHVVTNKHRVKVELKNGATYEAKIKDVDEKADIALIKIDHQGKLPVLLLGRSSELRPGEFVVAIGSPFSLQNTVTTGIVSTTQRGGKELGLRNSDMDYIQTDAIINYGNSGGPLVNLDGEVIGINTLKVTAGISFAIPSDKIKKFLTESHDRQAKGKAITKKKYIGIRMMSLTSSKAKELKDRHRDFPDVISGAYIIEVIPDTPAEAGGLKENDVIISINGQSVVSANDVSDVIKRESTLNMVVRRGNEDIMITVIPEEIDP
PAFAH2 FP inh: PAFAH2 (human) inhibition; Q99487; recombinant PAFAH2, FP-rhodamine activity probe, fluorescence polarization; inhibition, % at 3.39 µM; hit rate 0.99% among 340,000; AID 492956;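 active means inhibition above the mean over all tested compounds plus 3 SD, cut at about 30% in these data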;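 further: inhibitors block probe labeling of enzyme so polarization drops; 0% = enzyme with DMSO and 100% = wells lacking PAFAH2 protein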
PAFAH1B3 inh: PAFAH1B3 (human) inhibition | recombinant PAFAH1B3, FP-rhodamine probe, fluorescence polarization | inhibition, % at 3.39 µM | hit rate 0.28% among 340,000 | AID 492972;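 active means inhibition above the screen-wide average of all tested compounds plus 3 SD, cut at about 25% in these data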;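 further: 0% = enzyme with DMSO only and 100% = wells lacking PAFAH1B3 protein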
ABHD4 inh: inhibits mouse alpha/beta hydrolase domain 4; Q8VD66; purified mABHD4, FP-Rh probe fluorescence polarization; inhibition, % at 8.92 µM; hit rate 0.54% among 370,000; AID 720543;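 active means inhibition exceeding the mean over every tested compound plus 3 SD, cut at about 30% in these data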;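 further: 0% = plate median of compound wells and 100% = S159A mutant with DMSO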
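Assay system: Wild-type mouse ABHD4 protein | Medium: HEPES pH 7.0 buffer, 150 mM NaCl, 0.01% Pluronic F-127 | Incubation: Enzyme–compound pre-incubation 45 min, then probe 60 min, both 25 °C | Technique: Fluorescence polarization with parallel and perpendicular emission, 525/598 nm | Evaluation: % inhibition of FP-Rh probe binding versus controls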
pPAFAH inh: inhibitors of human plasma PAF acetylhydrolase (pPAFAH); Q13093; recombinant pPAFAH, FP-rhodamine probe fluorescence polarization; inhibition, % at 3.39 µM; hit rate 1.5% among 330,000; AID 463082;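 active means inhibition above the mean inhibition across the screen plus 3 SD, cut at about 25% in these data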;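 further: inhibitors block binding of the rhodamine activity-based probe so polarization drops; 0% = enzyme with DMSO and 100% = wells lacking pPAFAH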
PAFAH1B2 FP inh: inhibitors of human PAFAH1B2 | inhibition, % at 3.39 µM | hit rate 1.2% among 340,000 | AID 492953 | recombinant PAFAH1B2, FP-rhodamine activity probe, fluorescence polarization;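 active means inhibition above the mean of all tested compounds plus 3 SD, cut at about 24% in these data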;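 further: 0% = enzyme with DMSO and 100% = wells lacking PAFAH1B2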
PAFAH2 FP conf: PAFAH2 (human) inhibition, confirmed | inhibition, % at 3.39 µM | recombinant PAFAH2, FP-rhodamine activity probe, fluorescence polarization | hit rate 65% among 2,300 | AID 493030 | shares compounds with PAFAH2 FP inh;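 active means mean inhibition over three repeats above a set limit taken from the earlier primary screen, cut at about 30% in these data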;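 further: inhibitor blocks binding of rhodamine activity probe so polarization falls; 0% = enzyme with DMSO and 100% = wells lacking PAFAH2 protein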
The depositor's hits bear a star; . = no result shown. This is a sample that favours compounds with a hit; in the whole collection about 2.8% have one here.

SMILES | HTRA1 inhibitor | PAFAH2 FP inh | PAFAH1B3 inh | ABHD4 inh | pPAFAH inh | PAFAH1B2 FP inh | PAFAH2 FP conf
CCCCNC(=O)C1CCCN1C(=O)Nc1ccc2c(c1)OCO2 (stereo unspecified) | . | . | . | 4.6 | . | . | .
COc1ccc(CNC(=O)[C@@H](Cc2ccccc2)NC(=O)[C@H]2O[C@@H](n3ccc(=O)[nH]c3=O)[C@H](O)[C@@H]2O)cc1 | . | . | . | 0.5 | . | . | .
COC(=O)C1CN(Cc2ccccc2)CCS(=O)(=O)N1Cc1ccc(F)cc1 (stereo unspecified) | . | . | . | 2.8 | . | . | .
CN(C)c1cccc(/C=C2\CC3(OC(=O)c4ccccc4)CCCN2C3)c1 (stereo unspecified) | . | . | . | 1.6 | . | . | .
COc1ccc(C(=O)OCC(=O)NC2CC2)cc1S(=O)(=O)N1CCOCC1 | -0.7 | 51.7* | 6.8 | -10.4 | 1.1 | 3.6 | 38.7*
O=c1cc(-c2ccccc2)nc2nc(-c3ccco3)[nH]n12 | -14.5 | 41.8* | 6.9 | 9.4 | 6.1 | 11.3 | 7.5
COCCCNC(=O)Cc1c(C)c2c(cc(C)c3c(C(C)(C)C)coc32)oc1=O | -17.0 | 33.2* | 5.8 | 0.6 | 12.2 | 9.2 | 20.0
O=C(OCn1nnc2ccccc2c1=O)c1cccs1 | -10.4 | 47.0* | 5.0 | 1.1 | 6.7 | 6.2 | 36.5*
O=C(COC(=O)C1CCCCC1)Nc1cc([N+](=O)[O-])ccc1F | -9.2 | 48.9* | 12.2 | -1.5 | 10.2 | 17.8 | 27.6
COc1ccc(/C=C/C(=O)OCC(=O)Nc2ccc(S(N)(=O)=O)cc2)cc1OC | 5.2 | 2.3 | -1.4 | -9.5 | -0.3 | 5.2 | .
Cc1ccc(NC(=O)CSc2nc3ccccc3c(=O)n2CCCC(=O)NCCCN2CCOCC2)cc1C | -1.6 | -9.8 | 1.4 | -1.5 | 1.6 | -0.9 | .
Cc1cc(C)nc(SCC(=O)N/N=C/c2cccn2-c2cccc(C(F)(F)F)c2)n1 | 0.8 | -1.1 | 5.2 | -19.2 | 6.1 | -0.8 | .
COc1ccccc1CCC(=O)OCC(=O)Nc1cccc(S(=O)(=O)N2CCOCC2)c1 | -10.1 | 73.3* | 6.5 | 0.8 | 13.4 | -5.6 | 66.0*
Cc1cccc(C(=O)O/N=C(\N)Cc2ccc([N+](=O)[O-])cc2)c1 | -20.5 | 37.3* | 5.4 | -3.0 | 15.2 | 0.2 | 29.6
COc1ccc(CCNC(=O)CSc2nnc(CNc3ccc(Cl)cc3)o2)cc1OC | -1.6 | 5.0 | 1.8 | -0.4 | -4.8 | 4.7 | .
Cc1ccccc1C(=O)O/N=C1\CCS(=O)(=O)c2sccc21 | -7.4 | 68.3* | -9.0 | 2.7 | 7.0 | 12.0 | 68.2*
O=[N+]([O-])c1ccc(N=NNc2ccccc2)cc1 | 15.9 | 15.0 | 11.2 | . | 5.6 | 3.4 | .
O=C(NCC1COCCO1)C1CCN(S(=O)(=O)c2cccs2)CC1 (stereo unspecified) | . | . | . | 9.0 | . | . | .
CCOC(=O)N[C@H](C(=O)N1CCC[C@H]1C(=O)NCCc1ccccc1Cl)c1ccccc1 | . | . | . | -15.0 | . | . | .
OCCN(CCO)c1ccc2ccccc2c1 | 6.5 | 4.3 | 4.3 | -1.0 | 7.7 | -0.4 | .
CCOC(=O)C1CCN(CCC(=O)Nc2ccc(Br)c(C)c2)CC1 | 3.7 | -4.6 | 7.8 | 0.1 | . | 0.9 | .
CC(C)C(=O)N(c1ccc2oc(=O)sc2c1)S(=O)(=O)c1cccs1 | 19.3 | 44.3* | 8.6 | -8.8 | 8.3 | 1.5 | 41.6*
O=C(c1cc(-c2ccccc2Cl)on1)N1CCCC1 | -1.6 | 36.5* | 4.7 | -1.0 | -0.2 | 2.0 | 34.7*
CCOC(=O)c1c(NC(=O)C2CC(Cl)=CCC2C(=O)O)sc2c1CCCCC2 (stereo unspecified) | -21.9 | 38.4* | 18.4 | . | 14.5 | 6.7 | 27.6
O=C(COC(=O)C1=COCCO1)Nc1ccc([N+](=O)[O-])cc1C(F)(F)F | 3.6 | 32.0* | 6.0 | -7.4 | 5.8 | 4.1 | 18.9
COC1=C(Nc2ccc(O)cc2)C(=O)c2ccccc2C1=O | 19.9 | -3.9 | 3.7 | 16.9 | 10.7 | 6.0 | .
CCOc1cc(CNc2ccc(S(N)(=O)=O)cc2)cc(Cl)c1OC | 4.6 | -5.1 | -0.7 | -1.7 | 7.4 | -1.7 | .
CC(NC(=O)COC(=O)CC(c1ccccc1)c1ccccc1)c1ccccc1 (stereo unspecified) | -22.3 | 59.4* | 1.0 | -5.0 | 6.1 | 8.8 | 47.3*
O=C(COC(=O)c1ccccc1C(=O)N1CCN(c2ccccc2)CC1)Nc1ccc(F)cc1 | -0.4 | 73.9* | -1.0 | -9.5 | 4.8 | 1.7 | 60.0*
